Test [1] deals with Cannabinoid receptor 1 (Rattus norvegicus, UniProt P20272). As to the kind of experiment: Inhibitory activity, measured by displacement [3H]CP-55940 from cannabinoid receptor (CB1) in rat brain. Type of test: tissue-based.
The nature of test [2]: Inhibitory activity at GABA B receptor, measured by the ability to displace [3H]baclofen from GABA B receptor in rat brain. It is filed as tissue-based.
Test [3] concerns the target GABA-A receptor; anion channel. As to the kind of experiment: Inhibitory activity at GABA A receptor, measured by the ability to displace [35S]TBPS from GABA A receptor in rat brain. It is filed as tissue-based.
Test [4] deals with GABA-A receptor; anion channel. As to the kind of experiment: Inhibitory activity at GABA A receptor, measured by the ability to displace [3H]GABA from GABA A receptor in rat brain. It is filed as tissue-based.
Test [5] deals with GABA-A receptor; anion channel. As to the kind of experiment: Inhibitory activity at GABA A receptor, measured by the ability to displace [3H]flumazenil from GABA A receptor in rat brain. Type of test: tissue-based.
The target of test [6] is GABA-A receptor; anion channel. The test is described as follows: Inhibitory activity at GABA A receptor, measured by the ability to displace [3H]zolpidem from GABA A receptor in rat brain. It is filed as tissue-based.
The test system of test [7] is Rattus norvegicus. As to the kind of experiment: Tested for antineophobic activity using the elevated plus maze test administered at 53 umol/kg perorally in rats. Type of test: functional.
The target in test [8] is T1, Gastrin/cholecystokinin type B receptor (Rattus norvegicus, UniProt P30553).
T1 sequence (P30553 whole entry): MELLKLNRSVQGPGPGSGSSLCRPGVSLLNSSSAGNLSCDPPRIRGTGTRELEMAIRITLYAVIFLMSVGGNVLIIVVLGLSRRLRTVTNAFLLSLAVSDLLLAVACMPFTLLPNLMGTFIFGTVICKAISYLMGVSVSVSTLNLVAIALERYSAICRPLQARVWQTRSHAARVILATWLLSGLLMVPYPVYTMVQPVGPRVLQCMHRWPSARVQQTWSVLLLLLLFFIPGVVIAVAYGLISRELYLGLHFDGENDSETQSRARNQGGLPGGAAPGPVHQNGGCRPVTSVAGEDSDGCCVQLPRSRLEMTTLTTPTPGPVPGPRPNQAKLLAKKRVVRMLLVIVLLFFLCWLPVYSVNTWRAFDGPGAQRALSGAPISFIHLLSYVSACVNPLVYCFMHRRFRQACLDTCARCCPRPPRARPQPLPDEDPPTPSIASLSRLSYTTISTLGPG
The test is described as follows: Inhibitory activity by measuring its ability to displace [3H]L-365260 from cholecystokinin receptor in rat brain. It is filed as tissue-based.

The target of test [9] is Adrenergic receptor alpha. As to the kind of experiment: Inhibitory activity by measuring its ability to displace [3H]WB-4101 from alpha-adrenergic receptor in rat brain. Type of test: tissue-based.
In test [10] the target is Adrenergic receptor alpha. As to the kind of experiment: Displacement of [3H]clonidine from alpha-adrenergic receptor in rat brain. Type of test: tissue-based. (In general: Displacement assays read how much labelled ligand stays bound in the presence of the test substance.)
In test [11] the target is Adrenergic receptor beta (Rattus norvegicus, UniProt P18090+P10608+P26255). The test is described as follows: Inhibitory activity by measuring its ability to displace [125I]pindolol from beta-adrenergic receptor in rat brain. It is filed as tissue-based.
The nature of test [12]: Inhibitory activity by measuring its ability to displace [3H]glycine from glycine receptor in rat brain. It is filed as tissue-based.
Test [13] addresses Glutamate NMDA receptor. The test is described as follows: Inhibitory activity by measuring its ability to displace [3H]-MK-801 from glutamate(NMDA) receptor in rat brain. Type of test: tissue-based.
Test [14] is described as follows: Tested for inhibitory activity by measuring its ability to displace [3H]AMPA from glutamate (non-NMDA) receptor in rat brain. Type of test: tissue-based.
Test [15] is described as follows: Inhibitory activity by measuring its ability to displace [3H]spiperone from dopamine or serotonin 5-HT-1 receptors in rat brain. It is filed as tissue-based.
Test [16] has as its target Opioid receptor (Rattus norvegicus, UniProt P33533+P34975+P33535). The test is described as follows: Inhibition of [3H]naxolone binding to opiate receptors in rat brain. It is filed as tissue-based.
Test [17] concerns the target Translocator protein (Rattus norvegicus, UniProt P16257). The test is described as follows: Binding affinity against mitochondrial DBI complex (peripheral benzodiazepine receptor) using primary cultures of glial cells. In a few lines: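 Glia from cerebella of 8-day-old Sprague–Dawley rat pups, trypsin-dissociated and grown 14 days (~95% astroglia). Cells lysed in 50 mM Hepes pH 7.4, 4 μg protein per tube. Incubated with [3H]4'-chlorodiazepam and competitor for 90 min at 4 °C, then filtered. Nonspecific binding defined with 10 μM 4'-chlorodiazepam. Triplicate competition curves; IC50 by nonlinear regression, converted to Ki (Bylund–Yamamura).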

Test [18] has as its target Serotonin 2 (5-HT2) receptor (Rattus norvegicus). As to the kind of experiment: Inhibitory activity by measuring its ability to displace [3H]ketanserin from serotonin receptor in rat brain.
Test [19] concerns the target Sigma receptor (Rattus norvegicus). As to the kind of experiment: Tested for inhibitory activity by measuring its ability to displace [3H]3-PPP from sigma receptor in rat brain.
Test [20] deals with Rattus norvegicus. The test is described as follows: Tested for antineophobic activity using the elevated plus maze test administered at 40 umol/kg perorally in rats. It is filed as functional.
For test [21], the target named is Adrenergic receptor alpha. As to the kind of experiment: Inhibitory activity by measuring its ability to displace [3H]clonidine from alpha-adrenergic receptor in rat brain. Type of test: tissue-based.
Test [22] has as its system Rattus norvegicus. The test is described as follows: Tested for antineophobic activity using the elevated plus maze test administered at 71 umol/kg perorally in rats. It is filed as functional.
Test [23] concerns Rattus norvegicus. As to the kind of experiment: Tested for antineophobic activity using the elevated plus maze test administered at 58 umol/kg perorally in rats. Type of test: functional.
For test [24], the system named is Rattus norvegicus. As to the kind of experiment: Tested for antineophobic activity using the elevated plus maze test administered at 59 umol/kg perorally in rats. Type of test: functional.

Structures are written as SMILES.

Chain of Translocator protein (P16257 whole entry, looked up): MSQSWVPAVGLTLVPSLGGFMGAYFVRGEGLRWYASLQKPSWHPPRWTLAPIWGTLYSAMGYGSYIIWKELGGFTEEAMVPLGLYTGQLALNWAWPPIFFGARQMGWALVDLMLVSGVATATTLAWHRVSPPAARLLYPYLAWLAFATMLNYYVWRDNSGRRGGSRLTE
Chain of Cannabinoid receptor 1 (P20272 whole entry): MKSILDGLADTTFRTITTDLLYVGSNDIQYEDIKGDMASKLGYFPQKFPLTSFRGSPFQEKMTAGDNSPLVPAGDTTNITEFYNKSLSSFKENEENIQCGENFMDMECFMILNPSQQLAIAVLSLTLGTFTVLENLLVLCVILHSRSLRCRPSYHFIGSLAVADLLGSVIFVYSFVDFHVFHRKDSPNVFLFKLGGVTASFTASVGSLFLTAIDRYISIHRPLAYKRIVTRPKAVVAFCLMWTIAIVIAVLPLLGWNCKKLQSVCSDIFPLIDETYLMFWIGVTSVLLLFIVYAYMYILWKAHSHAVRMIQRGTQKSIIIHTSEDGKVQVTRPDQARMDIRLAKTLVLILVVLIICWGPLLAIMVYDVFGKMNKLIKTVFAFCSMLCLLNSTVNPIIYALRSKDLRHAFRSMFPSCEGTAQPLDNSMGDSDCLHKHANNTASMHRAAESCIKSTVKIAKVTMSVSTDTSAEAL

The term IC50 denotes the concentration that gives 50% inhibition. A low value points to inhibition by little substance. One may read the Ki as the equilibrium dissociation constant of an inhibitor or competing ligand from its target. A high value points to weaker binding. As for `CCCCCCN(CCCCCC)C(=O)Cc1c(-c2ccc(F)cc2)[nH]c2ccc(Cl)cc12`, the IC50 in test [1], in test [2], in [3], in test [4], in test [5] and in test [6] was more than 1000 nM in each case. In addition, the IC50 in test [8], in test [9], in test [10], in test [11], in [12] and in test [13] was more than 1000 nM in each case. For the same compound, the IC50 in test [14], in test [15], in [16], in [18] and in test [19] was more than 1000 nM in each case. Besides, the No. of entries in test [7] stood at 0.4. For the same compound, the Time in [7] is given as 0.4%. The same compound yielded a Ki in test [17] of 2.3 nM.
On to `CCCCN(CCCC)C(=O)Cc1c(-c2ccc(F)cc2)[nH]c2ccccc12`, for which the IC50 in test [1], in test [2], in test [3], in [4], in test [5] and in test [6] was more than 1000 nM in each case. The IC50 in [8], in test [9], in test [21], in test [11], in test [12] and in test [13] was more than 1000 nM each time. Further, the 50% inhibitory concentration (IC50) in [14], in test [15], in test [16], in [18] and in [19] was more than 1000 nM in each case. Besides, the No. of entries in test [20] was 3.6. For the same compound, the Time in [20] turned out to be 8%. In addition, the Ki in test [17] is 45 nM.
Regarding `CCCCCCNC(=O)Cc1c(-c2ccc(F)cc2)[nH]c2ccccc12`, the IC50 in test [1], in test [2], in test [3], in test [4], in [5] and in test [6] was more than 1000 nM each time. For the same compound, the IC50 in test [8], in test [9], in [21], in test [11], in test [12] and in [13] was more than 1000 nM each time. Also, the IC50 in test [14], in test [15], in test [16], in test [18] and in test [19] was more than 1000 nM in each case. Besides, in test [22], the No. of entries came out at 0.6. The Time in test [22] was 1.6%. In addition, in test [17], the Ki is 323 nM.
With `CCCN(CCC)C(=O)Cc1cn(Cc2ccc(Br)cc2)c2ccccc12`, the IC50 in [1], in test [2], in test [3], in [4], in test [5] and in [6] was more than 1000 nM throughout. Moreover, the IC50 in test [8], in test [9], in test [21], in test [11], in test [12] and in test [13] was more than 1000 nM throughout. Also, the IC50 in test [14] and in [15] was more than 1000 nM throughout. The No. of entries in [23] is listed as 0.6. Besides, the Time in test [23] is listed as 1%. The compound also registered a Ki in test [17] of 200 nM.
Consider `CCCN(CCC)C(=O)Cc1c2n(c3ccccc13)Cc1ccccc1-2`, for which the IC50 in [1], in test [2], in test [3], in [4], in [5] and in test [6] was more than 1000 nM in each case. Moreover, the half-maximal inhibitory concentration (IC50) in test [8], in test [9], in [10], in test [11], in test [12] and in test [13] was more than 1000 nM throughout. The IC50 in test [14], in test [15], in [16], in [18] and in test [19] was more than 1000 nM throughout. Besides, the affinity in test [17], expressed as Ki, was 20 nM.
Turning to `CCCCCCN(CCCCCC)CCc1c(-c2ccc(F)cc2)[nH]c2ccccc12`, the IC50 in test [1], in test [2], in test [3], in test [4], in test [5] and in test [6] was more than 1000 nM in each case. Moreover, the IC50 in test [8], in test [9], in [10], in [11], in test [12] and in test [13] was more than 1000 nM each time. The IC50 in test [14] and in test [15] was more than 1000 nM in each case. Besides, the No. of entries in [24] is 2. Further, the Time in [24] is given as 4.1%. In test [17], the inhibitory constant (Ki) is 200 nM.
On to `CCCCCCN(CCCCCC)C(=O)Cc1c2n(c3ccccc13)Cc1ccccc1-2`, for which the IC50 in test [1], in test [2], in test [3], in test [4], in [5] and in [6] was more than 1000 nM throughout. Further, the IC50 in test [8], in test [9], in test [10], in test [11], in test [12] and in test [13] was more than 1000 nM throughout. For the same compound, the IC50 in test [14] and in test [15] was more than 1000 nM throughout. Moreover, the No. of entries in test [23] is listed as 2. Moreover, the Time in test [23] is on record as 6.4%. The compound also displayed a Ki in [17] of 7.7 nM.
As for `CCCCCCCCCCCCCCCCCCNC(=O)Cc1c(-c2ccccc2)[nH]c2ccccc12`, the IC50 in test [1], in test [2], in [3], in test [4], in test [5] and in [6] was more than 1000 nM each time. In addition, the IC50 in [8], in test [9], in [10], in test [11], in test [12] and in test [13] was more than 1000 nM in each case. For the same compound, the IC50 in [14], in test [15], in test [16], in test [18] and in [19] was more than 1000 nM in each case.
On to `CCCCCCN(CCCCCC)C(=O)Cc1c(-c2ccccc2)[nH]c2ccccc12`, for which the half-inhibitory concentration (IC50) in test [1], in [2], in test [3], in test [4], in test [5] and in [6] was more than 1000 nM each time. For the same compound, the IC50 in test [8], in test [9], in [21], in test [11], in [12] and in [13] was more than 1000 nM each time. Further, the 50% inhibitory concentration (IC50) in test [14], in test [15], in test [16], in test [18] and in test [19] was more than 1000 nM in each case. The No. of entries in [24] is 1.6. Also, the Time in test [24] came to 6.2%. The inhibition constant (Ki) in test [17] was determined as 9.7 nM.

Values taken from ChEMBL document CHEMBL1126834, “Chemistry, binding affinities, and behavioral properties of a new class of "antineophobic" mitochondrial DBI receptor complex (mDRC) ligands” (J Med Chem, 1993).
